CSC inhib = cancer stem cell viability inhibitors, primary screen, luminescence; inhibition, % at 7.5 µM; 300,000 compounds, 1.1% hits; cancer stem cell-like cells viability; AID 2717, 2010; in the data active means inhibition above about 75%; inconclusive means no clear call, values can overlap the other calls; tested in HMLE shEcad cells
NALP3 yeast inh = NALP3 inflammasome inhibitors in reconstituted yeast, primary screen, luminescence, uHTS | Yeast reconstituted NLRP3/ASC/caspase-1, beta-gal luminescence, 24 h | inhibition, % at 10 µM | 330,000 compounds, 0.39% hits;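 active means inhibition of 50% or more; inactive means inhibition below 50%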;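 further: plate controls were induced DMSO wells for no effect and uninduced yeast grown without galactose for full effect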
Beta apoptosis = inhibitors of cytokine-induced beta cell apoptosis, primary screen, luminescence; INS-1E cytokine-induced death, ATP luminescence, 48 h; percent of positive-control rescue, neutral wells zero; protection from apoptosis, % (test concentration not listed); AID 435005, 2010; 300,000 compounds, 0.8% hits;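 active means Every replicate reaches about 75%, or at least half do and their mean reaches it too, limit read from the data; inconclusive means At least half of replicates reach the limit but their mean does not; inactive means Under half of replicates reach the limit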;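 further: 0% = cytokine-treated negative control wells and 100% = positive control rescue; higher means more ATP so stronger rescue from cytokine killing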
T cruzi inh = inhibitors of intracellular T. cruzi growth, primary screen, luminescence, NIH3T3 host cells. T. cruzi beta-gal in NIH3T3, 90 h. inhibition, % (no concentration beside the values). 300,000 compounds, 1.4% hits. AID 1885, 2009;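 active means mean inhibition across valid replicates above about 55%, limit read from the data; inconclusive means mean below that limit but half or more replicates reach it; inactive means mean below it, under half of replicates reach it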;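 further: signal also drops with host cell toxicity which is not excluded here; 0% = plate median of DMSO wells and 100% = zero luminescence signal; higher percent means less beta-gal luminescence so fewer parasites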
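Incubation – ≥90 h infection period, 3 h prior cell attachment · System – NIH/3T3 fibroblasts plus reporter T. cruzi · Doses – compound pinned at 50 nL/well, DMSO · Read-out basis – percent inhibition of parasite-derived β-gal signal · Signal – luminescent β-galactosidase signal after 60 min lysis · Also added – 5000 T. cruzi trypomastigotes/well · Medium – Low-serum DMEM with 2% FBS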
Calb FLC = C. albicans growth inhibition with fluconazole, primary screen, CaCi-2 strain, Alamar Blue fluorescence; C. albicans CaCi-2 (fluconazole-resistant clinical isolate) + fluconazole, 48 h; growth inhibition, % (concentration not given with the values); 300,000 compounds, 0.57% hits; AID 1979, 2009;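 active means growth inhibition above about 58% in most replicates, limit read from the data, passing the limit was not always enough; inconclusive means exactly half the replicates above a set limit; inactive means most replicates below a set limit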;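 further: all wells also contain fluconazole at 8 µg/ml as a sub-toxic cotreatment; 0% = median of DMSO wells and 100% = median of geldanamycin control wells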
Mdm2 MdmX PPI = inhibitors of human Mdm2-MdmX association, primary screen, cell-based, luminescence, split luciferase, SaOS-2, uHTS. SaOS-2 split-luciferase Mdm2/MdmX complementation. Protein Mdm4 (Homo sapiens) + E3 ubiquitin-protein ligase Mdm2 (Homo sapiens), …. 330,000 compounds, 3% hits. inhibition, % at 8 µM;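 active means inhibition of at least 50% at 8 µM in the primary screen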
Mdm2-MdmX conf = Mdm2-MdmX complex disruptors, retested hits, confirmation, luminescence, single concentration; shares compounds with Mdm2 MdmX PPI; inhibition, % at 8 µM; 10,000 compounds, 55% hits; Mdm2-MdmX binding, luminescent assay; in the data active means inhibition above about 40%
FLuc counter = full-length luciferase signal inhibition, confirmation, counter-screen for Mdm2/MdmX interaction inhibitor project, cell-based, single concentration, SaOS-2 | shares compounds with Mdm2 MdmX PPI | SaOS-2 full-length luciferase counterscreen, luminescence | inhibition, % at 8 µM | 6,200 compounds, 77% hits;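 active means mean inhibition at 8 µM reaching about 37%, which flags the compound as non-specific, limit read from the data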;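 further: p53-null SaOS-2 cells with luciferase driven by a doxycycline-inducible promoter; compound on cells about two nights before reading with doxycycline added after day one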
Starred values were filed as active, the others as inactive; u = inconclusive; x = no result given. Rows were chosen to be rich in hits. Some 5.3% of all compounds tested hit in one or more screens of this group.

SMILES	CSC inhib	NALP3 yeast inh	Beta apoptosis	T cruzi inh	Calb FLC	Mdm2 MdmX PPI	Mdm2-MdmX conf	FLuc counter
O=C1c2ccccc2NC(c2ccc(-c3ccc(F)cc3)o2)N1O (centres undefined)	17	9	-1	x	x	32	x	x
C#CCOCCOCCOCCNc1nc(N2CCN(C(=O)CCCCCCCCCCNC(=O)[C@H](CCCCN)n3cc(C)nn3)CC2)nc(N2CCN(C(=O)CCCCCCCCCCNC(=O)[C@@H]([C@H](C)CC)n3cc(CCCCCN)nn3)CC2)n1	168*	31	94*	x	x	100*	100*	21
NC(=S)N/N=C/c1ccc(C(F)(F)F)cc1	12	25	x	54	0	8	x	x
Cc1ccc2[nH]cc(C(=O)CN3CCN(C)CC3)c2c1	x	0	-5	40	-4	14	x	x
CN(C)CCN(C)Cc1ccccc1Sc1cccc2ccccc12	x	13	13	47	61	64*	43*	69*
COC(=O)CCCCCNC(=S)Nc1ccc2[nH]c(=O)[nH]c2c1	14	5	2	-9	5	26	x	x
C=CCNC(=S)NNC(=O)CCC(O)CCCCC (centres undefined)	-3	7	-5	-15	-15	54*	-8	x
Cc1ccnn1CCC(=O)N1CCCC(CCC(=O)NCc2ccccc2F)C1 (centres undefined)	-3	17	-7	5	-12	22	x	x
COc1ccc(S(=O)(=O)N(C)CC(=O)NC2CC2)cc1OC	-5	15	-4	-14	1	19	x	x
CCN(Cc1ccncc1)C(=O)C(CO)c1ccccc1 (centres undefined)	-1	2	4	2	x	4	x	x
Cc1occc1C(=O)N1CCCC(CCC(=O)NCc2ccc(F)c(F)c2)C1 (centres undefined)	-4	2	-3	-6	4	-13	x	x
O=C(CSc1nnnn1C1CCCCC1)NCc1ccco1	4	8	0	-14	-3	1	x	x
COc1ccc2c(c1)c1ccc3c(c1n2C)C(=O)C=CC3=O	x	23	x	x	x	93*	74*	58*
O=C(ONC1=NCCCCC1)c1cccc([N+](=O)[O-])c1	-6	8	5	17	58	56*	18	x
COc1cc(-c2nc(-c3ccc(NC(=O)c4ccc5c(c4)OCO5)cc3)no2)cc(OC)c1OC	30	20	12	-9	u	83*	77*	44*
O=[N+]([O-])c1ccc(S(=O)(=O)c2ccccc2)nc1	102*	-32	106*	73*	-10	95*	97*	50*
C=CCN1C(=O)C(CC(=O)Nc2ccc(OCCC)cc2)N(CCCN2CCN(Cc3ccccc3)CC2)C1=S (centres undefined)	25	-17	9	67*	2	80*	38	75*
CCCCC(=O)NC(c1ccccc1Cl)c1c(O)ccc2ccccc12 (centres undefined)	-12	11	1	26	18	27	x	x
CCOC(=O)c1c(NC(=O)c2ccccc2)sc2c1CCc1ccccc1-2	32	18	6	-7	u	-5	x	x
COc1ccc(C(=O)Nc2nc(-c3ccccn3)cs2)cc1S(=O)(=O)N1CCOCC1	25	14	54	x	x	49	x	x
Cc1nn(-c2ccccc2)c(N2CCCC2)c1/C=N/NC(=O)c1cc(-c2ccccn2)nc2ccccc12	10	18	7	4	-11	63*	15	x
O=C(Nc1cccc(Cl)c1)Nc1cccc(Cl)c1	-11	11	43	34	x	6	x	x
CC(C)CC1NC(=S)N(Cc2ccccc2)C1=O (centres undefined)	22	-3	6	13	-11	87*	82*	53*
O=S(=O)([N-]c1nc2ccccc2nc1-[n+]1ccc(CCCc2ccccc2)cc1)c1cccs1	11	16	0	20	-1	-20	x	x
CCCC(=O)Nc1nc2ccc(NC(=O)c3ccccc3F)cc2s1	39	20	37	0	30	55*	56*	74*
SMILES	CSC inhib	NALP3 yeast inh	Beta apoptosis	T cruzi inh	Calb FLC	Mdm2 MdmX PPI	Mdm2-MdmX conf	FLuc counter
COC(=O)C1=C(C)N(Cc2ccccc2)C(=NCCCCO)N[C@H]1c1cccc(C(F)(F)F)c1	1	5	-4	x	x	52*	34	x
COc1cc(C2SCC(=O)N2CCN2CCCCC2)ccc1O (centres undefined)	-8	8	-1	17	-3	13	x	x
COc1ccc(C(CCNC(C)c2ccccc2)C(C)C)cc1 (centres undefined)	4	22	6	43	-4	55*	30	x
COc1ccc(-c2oc(NC(=O)CSc3ncn[nH]3)c(C#N)c2-c2ccc(OC)cc2)cc1	56	18	-8	21	0	48	x	x
COc1cc(-c2nc3cnccn3c2Nc2ccccc2)ccc1O	4	3	-8	5	-8	57*	38	94*
COc1ccc(-c2cn[nH]c2-c2ccc(OCc3ccc(F)cc3)cc2O)cc1OC	53	3	26	53	-5	27	x	x
O=C(NCc1ccc(F)cc1)N1CCc2ccccc2C1	1	22	-4	-8	4	8	x	x
O=C(C#Cc1ccccc1)Nc1cccc(F)c1	114*	44	97*	20	-1	98*	100*	30
CCOc1ccc(S(=O)(=O)Nc2cccc(C(=O)NCC(c3ccco3)N(C)C)c2)cc1 (centres undefined)	-5	15	0	2	-9	-9	x	x
CCCCCCc1cc2cc(S(=O)(=O)c3ccc(Cl)cc3)c(=O)oc2cc1O	87*	14	2	-1	-2	75*	34	x
CCOc1ccc(NC(=O)CNC(=O)c2ccc(OC)cc2)cc1	-17	9	-3	1	-1	26	x	x
CCc1ccccc1NC(=O)C(C)n1nc([N+](=O)[O-])c(Br)c1C (centres undefined)	1	18	3	9	-19	22	x	x
O=C(CCn1cnc(-c2ccccc2)c1-c1ccccc1)N/N=C/c1ccccc1O	67	17	38	10	13	76*	69*	26

Bioassay records (PubChem BioAssay)
